ChEMBL document CHEMBL4818983, “Structure-activity relationship and hypoglycemic activity of tricyclic matrines with advantage of treating diabetic nephropathy” (Eur J Med Chem, 2020)
Activity calls are given as the source filed them. The rule behind the calls is not given here.

How the values were obtained:
Mus musculus [1] = assay: Antidiabetic activity in KK-Ay mouse assessed as effect on AGE level at 50 mg/kg, po for 24 hrs by ELISA (Rvb 2.85 +/- 0.92 ug/ml); type: functional
L6 = assay: Increase in glucose consumption in rat L6 cells after 24 hrs by glucose oxidase assay; type: functional, cell-based
In short: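 L6 myotubes treated with DMSO, compound or RGZ (20 μM) at the indicated concentrations for 24 h. Culture supernatants assayed for glucose consumption and lactate release; lysed cells assayed for ATP, normalized to protein. Mean ± SD of 3 independent experiments vs DMSO.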

[2] = Cytotoxicity against human HepG2 cells after 24 hrs by MTT assay; type: cell-based
In short: (§1)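 HepG2 cells exposed to compound; cell growth measured; CC50 derived from the concentration–growth relationship.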

[3] = Acute toxicity in Kunming mouse assessed as effect on blood GOT level at 250 to 1000 mg/kg, po administered as single dose measured for 7 days; type: organism-based; details: in vivo, 168 h, dose 250-1000 mg/kg, time 7 day
In short: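 Kunming mice each received one oral dose at 250, 500, 750 or 1000 mg·kg^-1 and were closely monitored for 7 days. At the end, blood was sampled and GOT, GPT, BUN and CRE were measured […] as liver and kidney function markers.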

Mus musculus [4] = assay: Antidiabetic activity in KK-Ay mouse assessed as reduction in fasting blood glucose level at 100 mg/kg, po for 50 days by glucose oxidase method (reference value: 13.3 +/- 2.85 mM); type: functional; details: time 50 day
In short: (§2)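 Lipogenic-diet KK-Ay mice given 50 or 100 mg/kg compound or 5 mg/kg rosiglitazone orally for 50 days, C57BL/6J as normal controls. Fasting blood glucose, glycosylated haemoglobin, AGE, insulin, HOMA-IR, cholesterol, LDL-c, TG, serum creatinine and BUN determined. Mean ± SD, 8-9 mice per group.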

Mus musculus [5] = assay: Antidiabetic activity in KK-Ay mouse assessed as effect on glycosylated haemoglobin level at 50 mg/kg, po for 50 days by glucose oxidase method (reference value: 8.74 +/- 1.08%); type: functional; details: time 50 day; in short: as §2
Mus musculus [6] = assay: Antidiabetic activity in KK-Ay mouse assessed as effect on AGE level at 100 mg/kg, […] by ELISA (Rvb 2.85 +/- 0.92 ug/ml); type: functional
Mus musculus [7] = assay: Antidiabetic activity in KK-Ay mouse assessed as effect on insulin level at 50 mg/kg, […] by ELISA (reference value: 226 +/- 15.5 mU/l); type: functional
Mus musculus [8] = assay: Antidiabetic activity in KK-Ay mouse assessed as effect on HOMA-IR level at 100 mg/kg, […] by ELISA (reference value: 137 +/- 18.4); type: functional
Mus musculus [9] = assay: Antidiabetic activity in KK-Ay mouse assessed as effect on cholesterol level at 50 mg/kg, […] by ELISA (reference value: 7.38 +/- 1.03 mM); type: functional
Mus musculus [10] = assay: Antidiabetic activity in KK-Ay mouse assessed as effect on LDL level at 50 mg/kg, po for 24 hrs by ELISA (reference value: 1.11 +/- 0.24 mM); type: functional
Mus musculus [11] = assay: Antidiabetic activity in KK-Ay mouse assessed as effect on Triglycerides level at 50 mg/kg, […] by ELISA (reference value: 4.01 +/- 1.83 mM); type: functional
Mus musculus [12] = assay: Antidiabetic activity in KK-Ay mouse assessed as effect on Triglycerides level at 100 mg/kg, […] by ELISA (reference value: 4.01 +/- 1.83 mM); type: functional
Mus musculus [13] = assay: Antidiabetic activity in KK-Ay mouse assessed as effect on serum Creatinine level at 50 mg/kg, po for 24 hrs by ELISA (reference value: 124 +/- 35.1 uM); type: functional
Mus musculus [14] = assay: Antidiabetic activity in KK-Ay mouse assessed as effect on BUN level at 100 mg/kg, po for 24 hrs by ELISA (reference value: 12.8 +/- 2.97 mM); type: functional
Mus musculus [15] = assay: Anti-diabetic activity in overnight fasted diabetic KK-Ay mouse assessed as increase in insulin responsiveness by measuring blood glucose at 50 to 100 mg/kg, po measured after 35 days by insulin tolerance test; type: functional, organism-based; details: dose 50-100 mg/kg, time 35.0 day
In short: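 KK-Ay mice orally treated with 50 or 100 mg/kg compound or 5 mg/kg rosiglitazone, C57BL/6J as normal controls. After 35 days of treatment, oral glucose tolerance test and insulin tolerance test run. Blood glucose plotted against time, AUC calculated. Mean ± SD, 8-9 mice per group.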

[16] = Effect on high fat diet-fed KK-Ay mouse model of obesity and diabetes assessed as water intake at 100 mg/kg, po (reference value: 21.2 +/- 4.17 ml/day); type: ADME, organism-based; details: in vivo
In short: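 KK-Ay mice on lipogenic diet, with C57BL/6J mice as normal controls, dosed orally at 50 or 100 mg/kg (test) or 5 mg/kg (RGZ). Food intake (g/day), water intake (mL/day) and body weight recorded before and after treatment; body weight gain calculated. Mean±SD, 8-9 mice per group.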

[17] = Effect on high fat diet-fed po dosed C57BL/6J mouse model of obesity and diabetes assessed as total body weight gain; type: organism-based; details: in vivo
Mus musculus [18] = organism: Mus musculus; assay: Anti-diabetic activity in high fat diet-fed C57BL/6J mouse model of obesity and diabetes assessed as reduction in urine glucose level measured after 24 hrs; type: functional, organism-based
In short: (§3)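 Before study end, 24-h urine collected from C57BL/6J controls and KK-Ay mice (untreated, oral 50 or 100 mg/kg compound, or 5 mg/kg rosiglitazone). Volume, glucose, total protein and microalbumin measured by kits. Mean ± SD, 8-9 mice per group, vs C57BL/6J or untreated KK-Ay.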

Mus musculus [19] = organism: Mus musculus; assay: Anti-diabetic activity in high fat diet-fed C57BL/6J mouse model of obesity and diabetes assessed as […] in total protein level in urine measured after 24 hrs; type: functional, organism-based; in short: as §3
Mus musculus [20] = organism: Mus musculus; assay: Anti-diabetic activity in high fat diet-fed C57BL/6J mouse model of obesity and diabetes assessed as decrease in microalbumin level in urine measured after 24 hrs; type: functional, organism-based; in short: as §3
Mus musculus [21] = assay: Anti-diabetic activity in high fat diet-fed KK-Ay mouse model of obesity and diabetes assessed as reduction in microalbumin level in urine at 50 to 100 mg/kg, po measured after 24 hrs; type: functional, organism-based; details: dose 50-100 mg/kg; in short: as §3
HepG2 [22] = assay: Induction of glycolysis in human HepG2 cells assessed as reduction in cellular ATP production at 10 to 40 uM measured after 24 hrs; type: functional, cell-based; details: dose 10-40 µM
In short: (§4)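 HepG2 cells treated 24 h at the indicated concentrations; RGZ as reference. Supernatants used for glucose consumption and lactate release; lysed cells used for ATP, normalized to protein content. Mean ± SD of 3 or 4 separate experiments; compared with DMSO.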

HepG2 [23] = assay: Increase in glucose consumption in human HepG2 cells at 10 to 40 uM measured after 24 hrs; type: functional, cell-based; details: dose 10-40 µM; in short: as §4
HepG2 [24] = assay: Cytotoxicity against human HepG2 cells upto 160 uM after 24 hrs by MTT assay; type: cell-based; details: hepg2, 24 h; in short: as §1
[25] = Effect on high fat diet-fed C57BL/6J mouse model of obesity and diabetes assessed as food intake; details: in vivo

CCCC[C@@H]1[C@H]2CCCN3CCC[C@@H](CN1S(=O)(=O)c1ccc(C(F)(F)F)cc1)[C@@H]23
Activity (Mus musculus [1]): 1.59 µg/mL
Activity (L6): Dose-Dependent Effect
CC50 at 24 h [2]: 642 µM
Activity [3]: Non-Toxic
Activity (Mus musculus [4]): 8.18 mM
Activity (Mus musculus [5]): 7.07%
Activity (Mus musculus [6]): 1.13 µg/mL
Activity (Mus musculus [7]): 177 mU/L
Activity (Mus musculus [8]): 46.5
Activity (Mus musculus [9]): 7.05 mM
Activity (Mus musculus [10]): 1.06 mM
Activity (Mus musculus [11]): 2.89 mM
Activity (Mus musculus [12]): 2.39 mM
Activity (Mus musculus [13]): 88.8 µM
Activity (Mus musculus [14]): 12.4 mM
Activity (Mus musculus [15]): Active
Activity [16]: 11.9 mL/day
Activity [17]: 3.42 g
Activity (Mus musculus [18]): Active
Activity (Mus musculus [19]): inactive
Activity (Mus musculus [20]): inactive
Activity (Mus musculus [21]): Active
Activity (HepG2 [22]): Dose-Dependent Effect
Activity (HepG2 [23]): Dose-Dependent Effect
Activity (HepG2 [24]): Non-Toxic
Activity [25]: 4.29 g/day
